The chains are these.
B1: tRNA (parent)
chain: GUUCCGUUGGCGUAAUGGUAACGCGUCUCCCUCCUAAGGAGAAGACUGCGGGUUCGAGUCCCGUACGGAACG

Among the data in the RNAGym collection of RNA variant scans (doi:10.1126/science.aae0568) are yeast fitness values, retold here.

Fewer inactive variants are shown than the library holds.

Variants of B1 are the subject of the data set. The experiment in a line: yeast fitness relative to wild type (ratio to wild type); higher = fitter; tRNA-Arg(CCU), competitive growth, 37 C, YPD. In short, it runs like this: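 For this measurement, the tRNA-Arg(CCU) gene was varied by chemical synthesis at a 3% per-site mutation rate across 69 sites, and each variant was placed at the native genomic locus in Saccharomyces cerevisiae. The pooled strains went through a 24-hour competition in YPD at 37°C in six parallel replicates, with amplicons from start and end populations read by 100-nucleotide paired-end sequencing. Darwinian fitness relative to wild type followed from the change in each genotype's frequency. Genotypes needed ≥ 100 starting reads, and estimates < 0.5 were set to 0.5.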
As to GUUCCCUUGGCGGAAUGAUAACGCGUCUCCCUCCUAAGGAGAAGACUGCGGGUUGGAGUCCCGUACGGAACG, the yeast fitness was not above 0.5.
As for GUUCCCUCGGCGUAAUGGUAACGCAUCUCCCUCUUAAGGAGAUGACUGCGGGUUCGAGUCCCGUACGGAACG, the yeast fitness was not above 0.5.
As for GUUCCCUUGGCGUAAUGGUAACGCGUCUCCCCCCUAAGGAGAAGACUGCGGGUUCGAGUCCCGUACGGAACG, the yeast fitness is 0.994.
Take GUUCCCUUGGCGGAAUGGUAAAGCGUCUCCCUCGUAAGGAGAAGACUGCGGGUUCGAGUCCAGUACGGAACG: the yeast fitness came out at 0.59.
The same measure for GUUCCCUUGGCGUAAUGGUAACGCGUCUCCCUCCUAAGGAGAAGACUGCGGGUUCGAGCCCCGUACGGAACG: 0.656.
The same measure for GUUCCCUAGGCGUAAUGGUAAUGCGUCUCCCUCCUAAGGAGAAGACUGCGGGUUCGAGUCGCGUACGGAACG: 0.501; for GUUCCCUUGGCGUAAAGGUAACGCGUCUCACUCCUAAGGAGAAGACUGCGGGUUCGAGUCCCGUACGGUACG: not above 0.5.
Then GUUCCCUCGGCGUAAUGGUAACGCGUCUCCCUUCUAAGGAGAGGACUGCGGGUUCGAAUUCCGUACGGAACG, with not above 0.5; and GUUCCCUCGGCGUAAUGGUAACGCGUCUCCCUCCUAAGGAGAAGACUACGGGUUCGAGUCCCGUACGGAACG, with 0.664.
On to GUUCCCUAGGCGUAAUGGUAAUGCGUCUCCCUCCUAAGGAGAAGACUGCGGGUUCGAGCCCCGUACGGAACG, for which the yeast fitness was not above 0.5.
In the case of GUUCCCUUGGCGUAAAGGUAACCCGUCUCCCUCCUAAGGAGAAGACUGCGGGUUCGAGUCCCGAACGGAACG, the yeast fitness was not above 0.5.
On to GUUCCCUCGGCGUGAUGGUAACGCGUCUCCCUCCUAAGGAGAAGACUGCGGGUUCGAGUCCCGUACGGAACG, for which the yeast fitness is 0.522.
The same measure for GUUCCCUUGGCGGAAUGAUAACGCGUCUCCCUCCUAAGGAGAAGACUGCGGGUCAGAGUCCCGUACGGAACG: not above 0.5.
GUUCCCGUGGCGUAAUGGUAACGCGUCUCCCUCCUAAGGAGAAGACUGCGGGUUCGAGUCCCGUACGGAACG: the yeast fitness amounted to 0.725.
Take GUUCCCGUGGCGUAAUGGAAACGCGUGUCCCUCCUAAGGAGAAGACUGCGGGUUCGAGUCCCGUACUGAACG: the yeast fitness was not above 0.5.
Then GUUCCCUUGGCGUAAUGGUAACGCGUCUCCCUCCAAAGGAGAAGACUGCGGGUUCGAGUCCCGUACGGAACG, with 0.876; and GUUCCCUUGGCGUAAUGGUAACGCGACUCCCUCCUAAGGAGAAGACUGCGGGUUCGAGUCCCGUACGGAACG, with 0.641; and GUUCCCUUGGCGUAAUGGUAACGCGCCUCCCUCCUAAGGAGAAGACUGCGGGUUCGAGUCCCGUACGGAACG, with 0.959.
The same measure for GUUCCCUUGGCGUAAUGGUAACGCGGCUCCCUCCUAAGGAGAAGACUGCGGGUUCGAGUCCCGUACGGAACG: 0.721; for GUUCCCUCGGCGUAAUGGUAACGCGUCUCCCUCCUAAGGACAAGACUGCGGGUUCGAGUCCCGUACGGAACG: not above 0.5.
Turning to GUUCCCUUGGCGUAAUGGUAACGCGCCUCCCUCCUAAGGAGAAGACUGCGGGUUCGAGUCCCGAACGGAACG, the yeast fitness is not above 0.5.
For the variant GUUCCCUUGGCGUAAUGGUAACGCGUCUCCCUCCUAAGGAGAAGACAGCGCGUUCGAGUCCCGUGCGGAACG, the yeast fitness turned out to be 0.644.
The same measure for GUUCCCUCGGCGUAAUGGUAACGCGUCUCCCUCCUAAGGAGAAGACUGCGGGUUCGAGUCCCGUAUGGAACG: 0.73; for GUUCCUUUGGAGAAAUGGUAACGCGUCUCCCUCCUAAGGAGAAGACUGCGGAUUCGAGUCUCGUACGGCACG: 0.527.
With GUUCCCUCGGCGUAAUGGUAACGCGUCUCCCUCCUAAGGAGAAGACUGCGGGUUCAAGUCCCGUACGGAACG, the yeast fitness stood at 0.672.
For GUUCCCUUGGCGUAAUGGUAACGCGCCUCCCUCCUAAGGAGAAGACUGCGGGUUCGAGUCCCGUACGAAACG, the yeast fitness came to 0.537.
Then GUUCCCUCGGCGUAAUGGUAACGCGUCUCCCUCCUAAGGAGAAGACUGCGGGUUCGAGUCCCGUACGGAACG, with 0.662.
Then GUUCCCUUGGCGUAAUGGUAACGCGUCUCCCUCCUAAGGAGAAGACUGCGGGGUCGAGUCCCGUACGGAACG, with 0.519.
The same measure for GUUCCCCUGGCGUAAUGGUAACCAGUCUCCCUCCUAAGGAGAAGACUGUGGGUUCGAGUACCGUACGGAACG: not above 0.5.
Consider GUUCCCUUGGCGUAAUGGAAACGCGUCUCCCUCCUAACGAGAAGACUGCGGGUUAGAGUCCCGUACGGAACG, for which the yeast fitness is not above 0.5.
Consider GUUCCCGUGGCGUAAGGGUAACGCGUCUCCCUCCUAAGGAGAGGACUGCGGGUUCGAGUCCCGUACGGAACG, for which the yeast fitness was determined as 0.707.
Turning to GUUCCCUUGGCGUAAUGGUAACGCGUCUCCCUCCUAAGGAGAAGACCGCGGGUUCGAGUCCCGUACGGAACG, the yeast fitness was 1.01.
Take GUUCCCUUGGCGUAAUGGUAACGCGUCUCCCUCCUAAGGAGAAGACGGCGGGUUCGAGUCCCGUACGGAACG: the yeast fitness was 0.588.
Then GUUCCCUCGGCGUAAUGGUAACGCGUCUCCCUCCUAAGGAGAAGACUGCGGGUUCGACUCCCGUACAGAACG, with not above 0.5.
Then GUUCCUUUGGCGUAAUGGUAACGCGUCUCCCUCCUAAGGAGAAGACUGCGGGUUCGAGUCCCGUCCGGAACG, with 0.799; and GUUCCCUUGGCGUAAUGGAUAGGCGUCCCCCUCAUAAGGAGAAGACUGCGGAUUCGAGUCCCGUACGGAACG, with not above 0.5; and GUUCCCGUGGCGUAAUCGUAACGCGUCUCCCUCCUAAGGAGAAGACUGCGGGUUCGAGUCCCGUACGGAACG, with 0.525.
The same measure for GUUCCCUUGGCGUAAUGGUAACGCGCCUCCCUCCUAUGGAGAUGACUGCGGGUUCGAGUCCCGUACGGAACG: not above 0.5.
